Experimental data reported in ChEMBL document CHEMBL3992509, “Discovery of a Highly Potent, Selective, and Metabolically Stable Inhibitor of Receptor-Interacting Protein 1 (RIP1) for the Treatment of Systemic Inflammatory Response Syndrome” (J Med Chem, 2017).
Calls of active or inactive are those of the source. No cut-off for these calls is given here.

How the values were obtained:
[1] = Intrinsic clearance in human liver microsomes assessed per mg protein in presence of NADPH by LC-MS/MS analysis; format: ADME, microsome; conditions: read-out: CLH
[2] = Half life in mouse liver microsomes in presence of NADPH by LC-MS/MS analysis; format: ADME, microsome
[3] = Intrinsic clearance in mouse liver microsomes assessed per mg protein in presence of NADPH by LC-MS/MS analysis; format: ADME, microsome; conditions: read-out: CLH
[4] = Half life in human liver microsomes in presence of NADPH by LC-MS/MS analysis; format: ADME, microsome
Mus musculus [5] = assay: Protection against TNFalpha-induced mortality in C57BL/6J mouse assessed as survival rate at 6 mg/kg, ip administered as single dose 17 mins before TNFalpha injection measured every 30 mins up to 60 hrs post TNFalpha injection (reference value: 50%); format: functional
[6] = biological target: Receptor-interacting serine/threonine-protein kinase 3 (Homo sapiens) (UniProt Q9Y572); assay: Inhibition of full length recombinant human N-terminal GST-tagged RIP3 expressed in baculovirus infected sf9 cells at 10 uM using MBP as substrate preincubated for 15 mins followed by MBP/ATP mixture addition measured after 90 mins by ADP-Glo kinase assay
Chain of Receptor-interacting serine/threonine-protein kinase 3 (Homo sapiens) (Q9Y572 whole entry, looked up): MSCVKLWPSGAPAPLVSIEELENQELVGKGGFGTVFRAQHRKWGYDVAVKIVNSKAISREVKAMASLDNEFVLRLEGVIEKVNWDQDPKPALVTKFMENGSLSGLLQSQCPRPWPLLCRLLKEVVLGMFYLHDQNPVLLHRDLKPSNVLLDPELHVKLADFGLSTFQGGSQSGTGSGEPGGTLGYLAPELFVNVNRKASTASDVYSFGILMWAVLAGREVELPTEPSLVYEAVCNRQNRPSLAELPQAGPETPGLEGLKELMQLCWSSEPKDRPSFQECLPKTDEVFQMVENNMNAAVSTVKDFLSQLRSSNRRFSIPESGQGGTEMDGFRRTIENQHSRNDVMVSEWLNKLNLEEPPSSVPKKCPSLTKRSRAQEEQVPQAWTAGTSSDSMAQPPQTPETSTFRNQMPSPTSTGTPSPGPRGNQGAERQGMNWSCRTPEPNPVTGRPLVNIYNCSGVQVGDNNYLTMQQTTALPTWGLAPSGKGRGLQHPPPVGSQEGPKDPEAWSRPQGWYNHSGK

[7] = biological target: T1, Receptor-interacting serine/threonine-protein kinase 1 (Homo sapiens, UniProt Q13546); assay: Inhibition of recombinant GST-tagged RIP1 (unknown origin) after 4 hrs by ADP-Glo kinase assay
T1 sequence (Q13546 whole entry): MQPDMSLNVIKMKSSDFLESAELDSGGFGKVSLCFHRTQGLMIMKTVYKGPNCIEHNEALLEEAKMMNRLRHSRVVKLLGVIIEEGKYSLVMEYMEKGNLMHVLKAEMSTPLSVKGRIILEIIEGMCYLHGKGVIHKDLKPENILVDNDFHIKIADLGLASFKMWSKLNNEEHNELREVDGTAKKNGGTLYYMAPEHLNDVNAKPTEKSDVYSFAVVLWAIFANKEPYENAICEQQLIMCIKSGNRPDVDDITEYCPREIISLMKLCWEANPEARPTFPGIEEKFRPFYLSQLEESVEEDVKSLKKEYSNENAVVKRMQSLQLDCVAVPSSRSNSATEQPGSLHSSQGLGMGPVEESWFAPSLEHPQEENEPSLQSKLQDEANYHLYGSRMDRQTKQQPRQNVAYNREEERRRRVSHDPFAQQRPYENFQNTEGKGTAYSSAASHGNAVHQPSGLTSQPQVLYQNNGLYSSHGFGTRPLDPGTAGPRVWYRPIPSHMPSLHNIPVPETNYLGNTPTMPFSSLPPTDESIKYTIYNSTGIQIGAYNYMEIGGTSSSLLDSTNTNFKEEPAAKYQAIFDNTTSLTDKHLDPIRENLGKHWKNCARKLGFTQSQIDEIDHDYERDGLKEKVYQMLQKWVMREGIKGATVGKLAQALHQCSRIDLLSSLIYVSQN

[8] = biological target: Indoleamine 2,3-dioxygenase 1 (Homo sapiens, UniProt P14902); assay: Inhibition of recombinant human IDO expressed in Escherichia coli assessed as reduction in kynurenine production at 200 uM using L-tryptophan as substrate after 3 hrs by methylene blue dye based assay
Chain of Indoleamine 2,3-dioxygenase 1 (P14902 whole entry): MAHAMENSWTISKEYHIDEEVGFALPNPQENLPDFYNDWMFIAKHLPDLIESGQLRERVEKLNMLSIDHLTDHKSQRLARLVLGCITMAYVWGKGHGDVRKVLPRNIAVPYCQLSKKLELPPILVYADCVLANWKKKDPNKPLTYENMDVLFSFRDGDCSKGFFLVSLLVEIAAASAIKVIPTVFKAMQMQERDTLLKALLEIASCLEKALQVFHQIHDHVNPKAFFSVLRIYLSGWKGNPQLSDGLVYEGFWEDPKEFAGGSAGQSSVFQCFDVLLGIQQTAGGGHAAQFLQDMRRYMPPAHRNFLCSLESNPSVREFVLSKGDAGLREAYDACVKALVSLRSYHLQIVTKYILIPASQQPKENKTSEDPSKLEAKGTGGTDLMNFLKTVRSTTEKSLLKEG
In short: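 Reaction mix: 50 mM MES pH 6.5, 20 mM ascorbate, 2250 U/mL catalase, 10 μM methylene blue, 200 μM L-Trp, 100 nM recombinant IDO, 200 μM compound or DMSO. Incubated 37 °C for 3 h; kynurenine colour read at 321 nm.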

Mus musculus [9] = assay: Protection against TNFalpha-induced multiorgan damage in C57BL/6J mouse assessed as inhibition of TNFalpha-induced increase in IL-1beta level at 6 mg/kg, ip administered as single dose 17 mins before TNFalpha injection measured 12 hrs post TNFalpha injection; format: functional, organism-based
In short: (§1)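 C57BL/6 mice given mTNFα IV, then a single 6 mg/kg IP compound dose 17 min before TNFα. Blood taken 12 h after TNFα for mIL-6 and mIL-1β.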

Mus musculus [10] = assay: Protection against TNFalpha-induced multiorgan damage in C57BL/6J mouse assessed as inhibition of TNFalpha-induced increase in IL-6 level at 6 mg/kg, ip administered as single dose 17 mins before TNFalpha injection measured 12 hrs post TNFalpha injection; format: functional, organism-based; in short: as §1

Row | Structure (SMILES) | microsomal CLint [1] [µL/min/mg] | half-life [2] [min] | microsomal CLint [3] [µL/min/mg] | half-life [4] [min] | also measured
1 | CCC(C)(C)C(=O)N(O)Cc1ccc(F)c(F)c1 | 6.5 | 11.3 | 61.4 | 107 | 
2 | CN1C(=O)C(Cc2c[nH]c3ccccc23)NC1=S (stereo not drawn) [NECROSTATIN] |  |  |  |  | survival at 6 mg/kg (Mus musculus [5]): 60%; inhibition [6]: inactive; IC50 [7]: 760 nM; inhibition (INH) [8]: Active; inhibition (Mus musculus [9]): Active; inhibition (Mus musculus [10]): Active
3 | CCC(C)(C)C(=O)NC(C)c1ccccc1 (stereo not drawn) |  |  |  | > 200 | 
4 | CCC(C)(C)C(=O)N(O)Cc1ccc(F)c(F)c1F | 13.1 | 13.9 | 49.9 | 52.9 | 

Now from value to molecule, other results behind:

Row | microsomal CLint [1] [µL/min/mg] | half-life [2] [min] | microsomal CLint [3] [µL/min/mg] | half-life [4] [min] | Structure (SMILES) | also measured
5 | 3.9 | 24.1 | 28.8 | 178 | CCC(C)(C)C(=O)N(O)Cc1ccc(F)cc1 | 
6 |  |  |  | > 200 | CCC(C)(C)C(=O)NCc1ccccc1 | 
7 |  |  |  | > 200 | CCC(C)(C)C(=O)NC(CO)c1ccccc1 (stereo not drawn) | 
8 | 3.5 | 23.2 | 29.9 | 198 | CCC(C)(C)C(=O)N(O)Cc1ccc(F)cc1F | 
9 | 10.5 | 7.89 | 87.8 | 66 | CCC(C)(C)C(=O)N(O)Cc1cc(F)c(F)c(F)c1 | 
10 | 10.4 | 9.21 | 75.3 | 66.6 | CCC(C)(C)C(=O)N(O)Cc1cc(F)cc(F)c1F | 
